For six molecules, EC50, Emax and Stability results are on record in ChEMBL document CHEMBL4616713, “Discovery of Novel Nonpeptidic PAR2 Ligands” (ACS Med Chem Lett, 2020).

Molecules are shown by their SMILES. Non-standard residues stand in square brackets, D forms with d. Residues, ends and D or L forms follow the SMILES beside them. *: point of attachment. Orn = NCCC[C@H](N)C(=O)O; 2Furoyl = O=C(c1ccco1)*

One may read the EC50 as the concentration giving half of the maximal effect. As usually defined, the Emax is the greatest response seen or fitted, relative to the assay's reference.

Data set [1] addresses T1, Proteinase-activated receptor 2 (Homo sapiens, UniProt P55085).
T1 sequence (P55085 whole entry): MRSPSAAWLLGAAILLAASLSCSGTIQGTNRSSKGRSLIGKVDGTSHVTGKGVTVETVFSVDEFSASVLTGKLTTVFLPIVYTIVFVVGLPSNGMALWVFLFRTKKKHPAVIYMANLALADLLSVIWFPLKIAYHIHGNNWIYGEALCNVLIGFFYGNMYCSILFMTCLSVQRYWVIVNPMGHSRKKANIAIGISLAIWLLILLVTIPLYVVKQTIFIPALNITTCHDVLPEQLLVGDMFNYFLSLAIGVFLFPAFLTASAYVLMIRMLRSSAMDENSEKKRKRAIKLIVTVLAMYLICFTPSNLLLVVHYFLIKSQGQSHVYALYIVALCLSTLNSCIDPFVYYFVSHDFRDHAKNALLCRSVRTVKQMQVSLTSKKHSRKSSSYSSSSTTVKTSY
As to the kind of experiment: Agonist activity at human PAR2 expressed in HEK293T cells assessed as induction of Galphaq-stimulated IP1 formation incubated for 2 hrs by FRET assay. The class given is functional, cell-based, HEK-293T. Summed up:
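Gq activation via PAR2 in HEK293 cells, read as IP1 accumulation by FRET (IP-One). For curves without a plateau, the value given is efficacy at 30 μM. Data are mean ± SEM of at least three independent experiments, each performed in duplicate.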

Data set [2] concerns the target T1, Proteinase-activated receptor 2. As to the kind of experiment: Agonist activity at PK1-tagged PAR2 (unknown origin) expressed in HEK293 cells assessed as induction of beta-arrestin recruitment incubated for 90 mins by Pathhunter chemiluminescent assay. It counts as cell-based. Put shortly: (§1)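 PathHunter enzyme-complementation read-out of β-arrestin-2 recruitment to PAR2 in HEK293 cells. Efficacy is expressed relative to reference 2f-LIGRLO-NH2. Data are mean ± SEM of at least three independent experiments run in duplicate.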

Data set [3] shares this target. Briefly: Agonist activity at PK1-tagged PAR2 (unknown origin) expressed in HEK293 cells assessed as induction of beta-arrestin recruitment at 30 uM incubated for 90 mins by Pathhunter chemiluminescent assay relative to 2f-LIGRLO-NH2. It counts as cell-based. The settings on record: 1.5 h. Summed up: as §1
For orientation: Activated receptors often draw arrestin, which recruitment assays turn into a signal.

Data set [4] can be described thus: Stability in rat plasma measured up to 4 hrs by LC-MS analysis. It counts as ADME, cell-free. Summed up: (§2)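 Ligand was incubated in rat plasma and sampled at set time points up to 4 h. Samples were analysed by LC–MS. Standard-corrected peak areas are expressed as % of t = 0 min, mean ± SEM (n ≥ 3).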
Data set [5] is described as follows: Metabolic stability in Sprague-Dawley rat liver microsomes assessed as CYP450-mediated drug degradation at 20 uM measured up to 60 mins in presence of NADPH by LC-MS analysis. To be noted: 1 h. (In general: Microsomes from liver hold many membrane-bound enzymes, among them those of drug oxidation.)
The target of data set [6] is T1, Proteinase-activated receptor 2. As to the kind of experiment: Agonist activity at PK1-tagged PAR2 (unknown origin) expressed in HEK293 cells assessed as induction of beta-arrestin recruitment incubated for 90 mins by Pathhunter chemiluminescent assay relative to 2f-LIGRLO-NH2. The class given is cell-based. The settings on record: 1.5 h. Put shortly: as §1
Data set [7] can be described thus: Stability in rat plasma assessed as drug degradation after 1 hr by LC-MS analysis. It counts as ADME, cell-free. Summed up: as §2

As to `NC(=O)Cc1ccccc1CNC(=O)Cc1ccccc1CNC(=O)c1ccno1`, the 50% effective concentration (EC50) result in data set [1] (hek-293t) and in data set [2] (hek293) was “Not Active” each time.
On to `NC(=O)Cc1ccccc1CNC(=O)[C@H](Cc1ccccc1)NC(=O)c1ccno1`, for which the EC50 in data set [1] (read-out: EC50) was determined as 1900 nM. Besides, the Emax at 30 µM in data set [3] turned out to be 32%.
`NC(=O)Cc1ccccc1CNC(=O)[C@H](CC1CCCCC1)NC(=O)c1ccno1`: the EC50 in data set [1] (read-out: EC50) was determined as 590 nM; in data set [2] (read-out: EC50), 6000 nM. The Stability result in data set [4] and in data set [5] was “Stable” in each case. The Emax in data set [6] was determined as 65%.
For the molecule `Cc1cc(C(=O)N[C@@H](CC2CCCCC2)C(=O)NCc2ccccc2CC(N)=O)on1`, the results for the EC50 in data set [1] (read-out: EC50) and in data set [2] (read-out: EC50) were 640 nM and 8900 nM, respectively. Moreover, the Stability entry in data set [4] and in data set [5] was “Stable” in each case. The Emax in data set [6] was 95%.
As for `CC[C@H](C)[C@H](NC(=O)[C@H](CC(C)C)NC(=O)c1ccco1)C(=O)NCC(=O)N[C@@H](CCCN=C(N)N)C(=O)N[C@@H](CC(C)C)C(=O)N[C@@H](CCCN)C(N)=O` (2Furoyl-LIGRL[Orn]-NH2), the EC50 was 150 nM in data set [1] (read-out: EC50) and 430 nM in data set [2] (read-out: EC50). In addition, the results for the Stability result in data set [5] and in data set [7] were “Stable” and “Unstable”, respectively.
With `CC[C@H](C)[C@H](NC(=O)[C@H](CC(C)C)NC(=O)c1ccco1)C(=O)NCC(=O)N[C@@H](CCCNC(=N)N)C(=O)N[C@@H](CC(C)C)C(=O)N[C@@H](CCCN)C(N)=O` (2Furoyl-LIGRL[Orn]-NH2), the Emax in data set [6] amounted to 100%.
